In the library only some 2.6% were active in any assay of this set; here they are far more common.
FGF22 binding = FGF22 (human) thermal shift binding; 1.5% of 340,000 active; recombinant FGF22 thermal shift, SYPRO orange fluorescence; percent of sucrose octasulfate shift, DMSO zero; activity (Tm shift, normalised), % at 9.99 µM; AID 651658;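 active = mean Tm shift, scaled 0 neutral to 100 positive control, at about 1.3% or above, every replicate too, limit read from the data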
UCH37 inh = inhibitors of human deubiquitinating enzyme UCH37; Q9Y5K5; purified proteasome/UCH37, Ub-AMC cleavage fluorescence; inhibition, % (test concentration not listed); 0.33% of 330,000 active; AID 588478;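 active = mean inhibition over replicate wells above about 20%, limit read from the data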;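 also: 0% = compound-free wells with enzyme and 100% = wells lacking proteasome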
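Reagent: Ub-AMC substrate; assay system: Proteasome-associated human UCH37 deubiquitinase; controls: no-proteasome and no-compound wells; read-out: % inhibition of Ub-AMC cleavage fluorescence; timing: 30 min preincubation with enzyme, 25 min cleavage at room temperature; signal: AMC fluorescence from Ub-AMC cleavage, excitation 355 nm, emission 460 nm; buffer or medium: Tris-HCl pH 7.4 plus ovalbumin, ATP-MgCl2, DTT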
CASP6 VEID inh = caspase-6 (human) enzyme inhibition; AID 686996; 0.53% of 350,000 active; P55212; inhibition, % at 12.5 µM; purified caspase-6, Z-VEID-R110 cleavage fluorescence;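 active = mean inhibition across replicates at least about 35%, with every replicate also reaching that limit, limit read from the data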;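 also: 0% = median of neutral control wells and 100% = no fluorescence left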
SIRT5 inh = inhibitors of human sirtuin-5 desuccinylase. inhibition, % at 15 µM. 1.1% of 330,000 active. Q9NXA8. AID 652115. Purified SirT5, succinyl-peptide AMC, trypsin-coupled fluorescence; in the data active = inhibition above about 15%
NSD2 inh = NSD2 (human) methyltransferase inhibition. O96028. NSD2 peptide methylation, AlphaScreen, 120 min. inhibition, % at 12.5 µM. 0.54% of 310,000 active. AID 743445; in the data active = inhibition above about 50%
* hit, by the source's call; nt = not tested or not shown.

SMILES	FGF22 binding	UCH37 inh	CASP6 VEID inh	SIRT5 inh	NSD2 inh
Cc1cc(C)n(-c2nc3ccccc3n3c(C)nnc23)n1	0	6	-3	-3	-1
CCCCC(=O)Nc1cccc(C(C)O)c1 (stereo not given)	43*	1	-6	-7	0
CSCCC(NC(=O)c1ccccc1)C(=O)O (stereo not given)	0	6	2	-2	-3
Cc1nn(-c2ccccc2)c(C)c1C=NNC(=O)CSc1nc2ccccc2c(=O)n1-c1ccc(Br)cc1	nt	2	nt	nt	nt
CCC(=O)N1[C@H](CN(CC)C(=O)c2ccccc2)[C@H](c2ccccc2)[C@@H]1CO	0	nt	0	7	nt
C[C@@H]1CN([C@H](C)CO)C(=O)c2cc(-c3ccc(F)cc3)cnc2O[C@@H]1CN(C)C(=O)c1ccccn1	0	nt	0	-2	nt
C[C@H]1CN([C@@H](C)CO)C(=O)c2cccc(NS(=O)(=O)c3cccs3)c2O[C@@H]1CN(C)C(=O)Nc1ccc(F)cc1	0	nt	6	-5	nt
CN(C)C(=O)c1ccc(-c2ccc([C@@H]3[C@@H](C#N)N(C(=O)C4CCOCC4)[C@H]3CO)cc2)cc1	0	nt	3	-1	nt
O=C(Nc1ccccc1)c1cccc(Cn2cc(C(F)(F)F)ccc2=O)c1	0	1	2	24*	1
CC(=O)OCC1=C(C(=O)O)N2C(=O)C(NC(=O)Cn3nc(C(F)F)c(Cl)c3C)C2SC1 (stereo not given)	43*	6	30	-4	1
COc1cccc(CNC(=O)C[C@H]2CC[C@H]3[C@@H](COc4ccc(NC(C)=O)cc4C(=O)N3C)O2)c1	nt	nt	2	1	nt
O=C(c1ccc(F)cc1)N1CC(=O)N2[C@@H](CO)[C@H](c3ccc(C#CC4CCCC4)cc3)[C@@H]2C1	nt	nt	-1	3	nt
NC1=NC(=O)/C(=C\c2ccco2)S1	0	9	63*	8	30
Oc1ccc(Br)cc1C=NN1CCCCC1	nt	2	nt	nt	nt
C=C1C(C(=O)Nc2cccc(OC)c2)C1C(=O)Nc1cccc(OC)c1 (stereo not given)	44*	2	2	-1	0
CS(=O)(=O)c1cccc(-c2csc(N3CCC(C(N)=O)CC3)n2)c1	43*	-1	-1	1	nt
COc1ccc2c3c(n(C)c2c1)[C@@H](CO)N(CC1CCOCC1)CC31CN(Cc2nccs2)C1	nt	nt	-1	2	nt
C[C@@H]1CCCCO[C@@H](CN(C)Cc2ccncc2)[C@@H](C)CN([C@@H](C)CO)C(=O)c2cc(NC(=O)c3ccncc3)ccc2O1	0	nt	22	3	nt
N/C(=N\OC(=O)c1ccc2ccccc2c1)c1ccccn1	45*	5	-1	-2	nt
CCc1ccc(NC(=O)CO/N=C(\C)c2cc3ccccc3o2)cc1	44*	nt	0	1	-2
C/C(=N\NC(=O)c1ccccc1O)C1C(=O)c2ccccc2C1=O	nt	nt	nt	nt	8
O=C(C1CCC1)N1CC[C@H]2[C@H](CO)Nc3ccc(C#Cc4cccc(F)c4)cc3[C@H]21	0	nt	-2	20*	nt
CCOc1ccc(CCN2C(=O)C(=O)N([C@@H](CC(C)C)CN3CCC[C@H]3CN3C(=O)C(=O)NC[C@@H]3Cc3ccc(O)cc3)C[C@@H]2Cc2ccccc2)cc1	43*	nt	1	nt	nt
C[C@@H]1CN([C@@H](C)CO)C(=O)c2cccc(NS(=O)(=O)c3cccs3)c2O[C@@H]1CN(C)S(=O)(=O)c1ccccc1	0	nt	37*	-5	nt
C[C@H]1CCCCO[C@H](CN(C)Cc2ccc(C(F)(F)F)cc2)[C@@H](C)CN([C@@H](C)CO)C(=O)c2cc(NS(=O)(=O)c3cccs3)ccc2O1	0	nt	4	16*	nt
SMILES	FGF22 binding	UCH37 inh	CASP6 VEID inh	SIRT5 inh	NSD2 inh
Cc1ccc2nsnc2c1NC(=O)c1ccc([N+](=O)[O-])cc1	43*	6	-5	-3	-2
COCC(=O)Nc1ccc2c(c1)C(=O)N(C)[C@H]1CC[C@@H](CC(=O)NCC(F)(F)F)O[C@H]1CO2	0	nt	1	-1	nt
C[C@H]1CN([C@@H](C)CO)C(=O)c2cc(NS(C)(=O)=O)ccc2O[C@H]1CN(C)Cc1ccc2c(c1)OCO2	0	nt	-4	-3	nt
CC1(C)Cc2c(sc(NC(=O)C3CC(Cl)=CCC3C(=O)O)c2C#N)CO1 (stereo not given)	43*	-1	-3	-4	0
O=C1C(=Cc2cn(-c3ccccc3)nc2-c2ccc(OCc3ccccc3F)cc2)SC(=S)N1CCS(=O)(=O)O	0	nt	75*	5	nt
c1coc(CSSCc2ccco2)c1	0	4	82*	8	nt
N#C[C@@H]1[C@H](c2ccc(C3=CCCCC3)cc2)[C@@H](CO)N1S(=O)(=O)c1ccccc1	1	nt	41*	0	nt
C[C@H](CO)N1C[C@H](C)[C@H](CN(C)Cc2ccccc2)Oc2ccc(NC(=O)C3CC3)cc2CC1=O	0	nt	3	0	nt

High-throughput results as filed in PubChem.
